Source: ChEMBL document CHEMBL1131767, “Substituted coumarins as esterase-sensitive prodrug moieties with improved release rates” (Bioorg Med Chem Lett, 1999)

Experiments:
[1] = species on record: Sus scrofa; test: Pseudo first order rate constant to release model amine drug after esterase catalyzed hydrolysis at an enzyme concentration of 1 unit/mL
Procedure, shortened: (§1)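 Porcine liver esterase (PLE), about 1 unit/mL, incubated with the model prodrug in 0.05 M phosphate buffer at pH 7.4 and 37 ± 0.5 °C. Amine release was followed by UV. The pseudo-first-order rate constant (kobs, min⁻¹) and the half-life (min) are reported.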

[2] = Compound was evaluated for the half life; assay type: ADME; procedure, shortened: as §1

Row | SMILES | K obs x10e2 [1] | half-life [2]
1 | CC(=O)Oc1ccccc1/C=C\C(=O)N(C)Cc1ccccc1 | 2.13 min⁻¹ | 32.5 min
2 | CC(=O)Oc1cc(C)cc(C)c1/C=C\C(=O)N(C)Cc1ccccc1 | 11 min⁻¹ | 6.3 min
3 | CCN(CC)C(=O)/C=C\c1c(C)cc(C)cc1OC(C)=O | 3.7 min⁻¹ | 18.8 min
4 | CCN(CC)C(=O)/C=C\c1c(C)ccc(C)c1OC(C)=O | 6.1 min⁻¹ | 11.4 min

Continued, values first:

Row | K obs x10e2 [1] | half-life [2] | SMILES
5 | 0.37 min⁻¹ | 188 min | CCN(CC)C(=O)/C=C\c1ccccc1OC(C)=O
6 | 14.4 min⁻¹ | 4.8 min | CC(=O)Oc1c(C)ccc(C)c1/C=C\C(=O)N(C)Cc1ccccc1
